Measurements reported in paper PMC7357173 (Toxicological Sciences, 2020).
Structures can show the parent of a compound that is named as a salt.

What was measured:
Format in all cases: cell-based, human
HepG2 cells [1] = experiment: Cellular stress panel as a whole; conditions: for bioactivity group: HepG2 cellular stress panel
Procedure, shortened: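 HepG2 exposed 1, 6 or 24 h to 8 nominal concentrations (0.5% DMSO), one run, 3 technical replicates each. Per-plate raw values divided by the median control and log2-transformed; concentrations log10-transformed. Bayesian fit with a Student's t (5 df) replicate model and well-position scale term. PoD found by linear interpolation; CDS is the fraction of 10 000 samples yielding a PoD.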

HepG2 cells [2] = experiment: Phospholipidosis; conditions: HepG2, 24 h
Procedure, shortened: (§1)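 High-content imaging of HepG2 seeded at 10 000 (24 h) or 12 500 (6, 1 h) cells/well and adhered overnight. Triplicate wells at 8 concentrations, 0.5% DMSO. Mito-mass stained with a mitochondria-specific fluorescent dye; PLD detected by a dye conjugating to phospholipids. Cells fixed in 4% formaldehyde with Hoechst 33342 where required. Eight fields imaged per well (10×); intensity compared against vehicle wells.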

HepG2 cells [3] = experiment: Cellular ATP
Procedure, shortened: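 HepG2 in supplemented MEM (10% FBS), kept below 85% confluence and ≤8 passages. Treated with 8-point dilutions from DMSO stocks (0.5% DMSO final) at 37°C, 5% CO2. Cellular ATP read by CellTiterGlo luminescence, normalized to vehicle wells as fold change. Run once, triplicate wells per concentration. PoD taken from Bayesian concentration–response fits.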

HepG2 cells [4] = experiment: Glutathione content
IL-8 = IL-8 secretion, ELISA of HepG2 supernatants; conditions: HepG2, 24 h
Procedure, shortened: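 HepG2 grown and exposed as for the other assays: 8 concentrations from DMSO stocks, 0.5% DMSO final, 37°C, 5% CO2, triplicate wells, one run. 50 µl of supernatant collected after the incubation and assayed for IL-8 by ELISA kit. Values divided by the plate median control, log2-transformed and fitted by Bayesian concentration–response modelling to give PoD.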

HepG2 cells [5] = experiment: Mitochondrial mass; conditions: HepG2, 1, 6 and 24 h; subcytotoxic PoD
Procedure, shortened: as §1

HepG2 cells [6] = experiment: Oxygen consumption rate
Procedure, shortened: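 HepG2 seeded at 16 000 cells/well, attached overnight, then treated 1, 6 or 24 h; the final 60 min was in unbuffered DMEM (10 mM glucose, 30 mM NaCl, 1 mM pyruvate, 2 mM L-alanyl-glutamine, pH 7.4, 37°C). Four baseline and six post-compound reads (3-min mix, 4-min read). Then oligomycin 1 μM, FCCP 0.5 μM and rotenone/antimycin A 1 μM each. Values baseline-normalized and corrected for nonmitochondrial OCR.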

HepG2 cells [7] = experiment: Mitochondrial ROS; conditions: HepG2, all timepoints, highest concentration

## O=c1ccc2ccccc2o1 [Coumarin]
HepG2 cells [1]; HepG2, around the top concentration tested
  all PoDs of the panel: ~1000 µM
HepG2 cells [1]
  bioactivity group: 1
HepG2 cells [2]
  change in phospholipidosis: decrease
HepG2 cells [3]; HepG2, 6 and 24 h
  change in cellular ATP (lowest PoD): decrease
HepG2 cells [4]; HepG2, 24 h
  change in glutathione: increase
IL-8
  change in IL-8: decrease

## O=C(O)Cc1ccccc1Nc1c(Cl)cccc1Cl [Diclofenac, Diclofenac sodium salt]
HepG2 cells [1]; total Cmax of Table 2 vs nominal in vitro PoD
  estimated plasma Cmax compared with minimum PoD: approximately one order of magnitude below the lowest PoD

## COc1cccc2c1C(=O)c1c(O)c3c(c(O)c1C2=O)C[C@@](O)(C(=O)CO)C[C@@H]3O[C@H]1C[C@H](N)[C@H](O)[C@H](C)O1 [Doxorubicin, Doxorubicin hydrochloride]
HepG2 cells [3]; HepG2, 6 h
  change in cellular ATP: increases
HepG2 cells [3]; HepG2, 24 h
  change in cellular ATP: loss
HepG2 cells [4]; HepG2, 1 h
  change in glutathione: Increases
HepG2 cells [4]; HepG2, 24 h
  change in glutathione: loss
HepG2 cells [5]
  change in mitochondrial mass: increases

## NC(=O)c1cccnc1 [Niacinamide, Nicotinamide]
IL-8
  change in IL-8: small but appreciable decrease

## OCCOc1ccccc1 [Phenoxyethanol, 2-Phenoxyethanol]
HepG2 cells [1]; HepG2, up to 1000 µM
  concentration-responses among all 36 biomarkers: no concentration-responses could be detected

## CCc1ccc(CCOc2ccc(CC3SC(=O)NC3=O)cc2)nc1 (stereo not drawn) [Pioglitazone, Pioglitazone hydrochloride]
HepG2 cells [6]; HepG2, concentrations between 40 and 100 µM
  change in OCR and reserve capacity: increase
HepG2 cells [6]; HepG2, concentrations up to 10 µM
  change in OCR and reserve capacity: decrease

## C[S+]([O-])CCCCN=C=S [Sulforaphane, L-Sulforaphane]
HepG2 cells [1]
  bioactivity group: 3

## Oc1cc(Cl)ccc1Oc1ccc(Cl)cc1Cl [Triclosan]
HepG2 cells [7]
  increase in mitochondrial superoxide (MitoROS): 2- to 4 fold
HepG2 cells [3]; HepG2, 6 h
  change in cellular ATP: increase
HepG2 cells [3]; HepG2, 24 h
  change in cellular ATP: reduction

## Cc1c(C)c2c(c(C)c1O)CCC(C)(COc1ccc(CC3SC(=O)NC3=O)cc1)O2 (stereo not drawn) [Troglitazone]
HepG2 cells [6]; HepG2, two highest concentrations (40 and 100 µM)
  effect on OCR: reduced the OCR near to zero
